Calls of active or inactive are those of the source. No cut-off for these calls is given here.
Key:
Leishmania donovani [1] = assay: Antileishmanial activity against intracellular amastigote form of Leishmania donovani MHOM/IN/80/Dd8 expressing luciferase gene infected in mouse J774A1 cells after 72 hrs by luminescence analysis; type: functional, organism-based; settings: MHOM/IN/80/Dd8, J774.A1, 72 h
Outline: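 J774A.1 macrophages (4 × 10⁴/mL, RPMI-1640 + 10% HIFBS, 37 °C, 5% CO₂), after 24 h infected with stationary-phase luciferase promastigotes (4 × 10⁵/mL). Free parasites washed off after 24 h. Compound added at up to 7 dilutions from 40 μM for 72 h. Luminescence read after Steady Glo in PBS. IC₅₀ from four-parameter Hill fit; at least duplicate measurements.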

Leishmania donovani [2] = assay: Antileishmanial activity against extracellular promastigote form of Leishmania donovani MHOM/IN/80/Dd8 expressing firefly luciferase gene assessed as inhibition of parasitic multiplication at 25 uM after 96 hrs by luminescence analysis; type: functional; settings: for inhibition at 25 µM: MHOM/IN/80/Dd8, 96 h
Outline: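 Late-log luciferase-expressing Dd8 promastigotes, 5 × 10⁵/mL in complete M-199, incubated with compound at 24 °C for 96 h. Aliquot mixed with Steady Glo and luminescence read as RLU. Inhibition of multiplication taken from luciferase signal of treated versus untreated parasites.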

Leishmania donovani [3] = assay: Antileishmanial activity against Leishmania donovani MHOM/IN/80/Dd8 amastigotes infected in syrian golden hamster assessed as decrease in parasite count in spleen at 30 mg/kg/day, po for 5 days measured on day 28 after last dose administration by giemsa staining; type: functional; settings: MHOM/IN/80/Dd8, Spleen
Outline: (§1)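 Golden hamsters of either sex infected intracardially with 1 × 10⁷ L. donovani Dd8 amastigotes. After 15−20 days, pretreatment spleen biopsy; animals with +1 grade infection (5−10 amastigotes/100 spleen cell nuclei) used, 5−6 per compound. Aqueous suspensions dosed IP or PO for 5−10 consecutive days starting 2 days after biopsy. Splenic biopsies on day 7 and 28 after last dose, Giemsa counts; PI = 100 − [(ANAT×100)/(INAT×TIUC)].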

Leishmania donovani [4] = assay: Antileishmanial activity against Leishmania donovani MHOM/IN/80/Dd8 amastigotes infected in syrian golden hamster assessed as decrease in parasite count in spleen at 30 mg/kg/day, po for 5 days measured on day 7 after last dose administration by giemsa staining; type: functional; settings: MHOM/IN/80/Dd8, Spleen; outline: as §1
[5] = Selectivity index, ratio of CC50 for African green monkey Vero cells to IC50 for Leishmania donovani MHOM/IN/80/Dd8 intracellular amastigote form expressing luciferase gene infected in mouse J774A1 cells; type: functional, J774.A1
Outline: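 Ratio of CC₅₀ in Vero cells (72 h MTT) to IC₅₀ against luciferase-expressing amastigotes in J774A.1 macrophages (72 h luminescence).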

Leishmania donovani [6] = assay: Antileishmanial activity against Leishmania donovani MHOM/IN/80/Dd8 amastigotes infected in syrian golden hamster assessed as decrease in parasite count in spleen at 50 mg/kg/day, po for 5 days measured on day 7 after last dose administration by giemsa staining; type: functional; settings: MHOM/IN/80/Dd8, Spleen; outline: as §1
[7] = Cytotoxicity against African green monkey Vero cells after 72 hrs by MTT assay; type: cell-based; settings: chlorocebus sabaeus
Outline: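 Vero cells at 1 × 10⁵/mL exposed to seven concentrations from 400 μM at 37 °C, 5% CO₂, for 72 h. MTT (5 mg/mL) added for 2 h at 37 °C, formazan dissolved in DMSO, absorbance read at 544 nm. CC₅₀ estimated by the Huber and Koella method; at least duplicate measurements.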

Leishmania donovani [8] = assay: Antileishmanial activity against Leishmania donovani MHOM/IN/80/Dd8 amastigotes infected in syrian golden hamster assessed as decrease in parasite count in spleen at 50 mg/kg/day, po for 5 days measured on day 28 after last dose administration by giemsa staining; type: functional; settings: MHOM/IN/80/Dd8, Spleen; outline: as §1
[9] = Cytotoxicity against mouse J774A1 cells infected with Leishmania donovani expressing luciferase gene; type: cell-based; settings: j774.a1
Leishmania donovani [10] = assay: Antileishmanial activity against Leishmania donovani MHOM/IN/80/Dd8 amastigotes infected in syrian golden hamster assessed as decrease in parasite count in spleen at 40 mg/kg/day, ip for 5 days measured on day 28 after last dose administration by giemsa staining; type: functional, organism-based; outline: as §1
Leishmania donovani [11] = assay: Antileishmanial activity against Leishmania donovani MHOM/IN/80/Dd8 amastigotes infected in syrian golden hamster assessed as decrease in parasite count in spleen at 40 mg/kg/day, ip for 5 days measured on day 7 after last dose administration by giemsa staining; type: functional, organism-based; outline: as §1

Row | Compound | IC50 (Leishmania donovani [1]) [µM] | inhibition at 25 µM (Leishmania donovani [2]) [%] | Ratio CC50/IC50 [5] | CC50 at 72 h [7] [µM] | other results
1 | CC(C)=CCCC1(C)C=Cc2c(ccc(/C=C/C(=O)c3ccc(C)c(C)c3)c2O)O1 (stereo unspecified) | > 20 | 93.2 | – | – | –
2 | CCCCCCCCCCCCCCCCOP(=O)([O-])OCC[N+](C)(C)C [MILTEFOSINE] | – | 100 | – | – | inhibition in vivo at 30 mg/kg/day (Leishmania donovani [3]): 83.2%; inhibition in vivo at 30 mg/kg/day (Leishmania donovani [4]): 98.5%
3 | CC(C)=CCCC1(C)C=Cc2c(ccc(C(=O)/C=C/c3cccnc3)c2OCCN2CCCCC2)O1 (stereo unspecified) | 1.7 | 99.8 | 38.3 | 65.2 | inhibition in vivo at 50 mg/kg/day (Leishmania donovani [6]): 73.2%; inhibition in vivo at 50 mg/kg/day (Leishmania donovani [8]): 50%
4 | CC(C)=CCCC1(C)C=Cc2c(ccc(C(=O)/C=C/c3ccc4oc(C(=O)c5ccccc5)cc4c3)c2O)O1 (stereo unspecified) | > 20 | 94.4 | – | – | –
5 | CC(C)=CCCC1(C)C=Cc2c(ccc(C(=O)/C=C/c3cc4cc(C)ccc4nc3Cl)c2O)O1 (stereo unspecified) | – | 100 | – | – | Activity [9]: Toxic
6 | sodium stibogluconate | – | – | – | – | inhibition (Leishmania donovani [10]): 72.5%; inhibition (Leishmania donovani [11]): 89.5%; inhibition (Leishmania donovani [2]): inactive
7 | CC(C)=CCCC1(C)C=Cc2c(ccc(/C=C/C(=O)c3ccc(C)cc3)c2O)O1 (stereo unspecified) | > 20 | 92.7 | – | – | –
8 | CC(C)=CCCC1(C)C=Cc2c(ccc(C(=O)/C=C/c3ccc4occc4c3)c2O)O1 (stereo unspecified) | > 20 | 96.5 | – | – | –
9 | COc1ccc(/C=C/C(=O)c2ccc3c(c2O)CCC(C)(CCCC(C)C)O3)cc1 (stereo unspecified) | > 20 | 62.3 | – | – | –

Second part, led by results:

Row | IC50 (Leishmania donovani [1]) [µM] | Compound | inhibition at 25 µM (Leishmania donovani [2]) [%] | Ratio CC50/IC50 [5] | CC50 at 72 h [7] [µM] | other results
10 | 6.3 | CC(C)=CCCC1(C)C=Cc2c(ccc(C(=O)/C=C/c3ccc(OCCN4CCCCC4)cc3)c2OCCN2CCCCC2)O1 (stereo unspecified) | 99.9 | 31.9 | – | –
11 | 10.7 | CC(C)=CCCC1(C)C=Cc2c(ccc(C(=O)/C=C/c3cc(C=O)ccc3O)c2O)O1 (stereo unspecified) | 91.2 | 5.5 | 59.4 | –
12 | > 20 | COc1ccc(C(=O)c2cc3cc(/C=C/C(=O)c4ccc5c(c4O)C=CC(C)(CCC=C(C)C)O5)ccc3o2)cc1 (stereo unspecified) | 92.9 | – | – | –
13 | 5.8 | CC(C)=CCCC1(C)C=Cc2c(ccc(C(=O)/C=C/c3cccc(-c4ncc(-c5cccc(O)c5)o4)c3)c2O)O1 (stereo unspecified) | 99.5 | >68.9 | > 400 | –
14 | 11 | CC(C)=CCCC1(C)C=Cc2c(ccc(C(=O)CCc3cccnc3)c2O)O1 (stereo unspecified) | 98.5 | 24.1 | 266 | –
15 | 6.4 | CC(=O)N1N=C(c2ccc3c(c2O)C=CC(C)(CCC=C(C)C)O3)CC1c1cccnc1 (stereo unspecified) | 99.5 | 13.8 | 88.5 | –
16 | > 20 | CC(C)=CCCC1(C)C=Cc2c(ccc(C(=O)/C=C/c3ccc(O)c(C=O)c3)c2O)O1 (stereo unspecified) | 94.6 | – | – | –
17 | 16.5 | CC(C)=CCCC1(C)C=Cc2c(ccc(C(=O)/C=C/c3ccc(O)cc3)c2O)O1 (stereo unspecified) [LESPEOL] | 97.5 | 11.5 | 190 | –

Reference: ChEMBL document CHEMBL3259690, “Synthesis, structure-activity relationships, and biological studies of chromenochalcones as potential antileishmanial agents” (J Med Chem, 2014)
